Laboratory results published in ChEMBL document CHEMBL3352721, “Identification, optimization, and pharmacology of acylurea GHS-R1a inverse agonists” (J Med Chem, 2014).
Converted amounts (≈) assume the structure as drawn. The source made the active and inactive calls. No cut-off for these calls is given here. Non-standard residues stand in square brackets, D forms with d. Residues, ends and D or L forms follow the SMILES beside them. dTrp(2-Me) = Cc1[nH]c2ccccc2c1C[C@@H](N)C(=O)O

How the values were obtained:
[1] = test system: MDR1; assay: Apparent permeability in MDCK cells expressing MDR1 at 10 uM assessed as apical to basolateral side transport; type: ADME, cell-based, Canis lupus familiaris; conditions: dog
Summary of the method: (§1)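 MDCK-MDR1 monolayers incubated with compound at 10 µM; permeability measured in both A→B and B→A directions, giving Papp A-B (x10^6 cm/s) and the efflux ratio.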

[2] = Lipophilicity, logD of the compound; type: physicochemical; conditions: octanol/water
[3] = Ratio of drug level in homogenized brain to plasma in Han-Wistar rat measured 1 hr after iv bolus then iv infusion by LC-MS/MS method; type: ADME, organism-based; conditions: read-out: BPR
Summary of the method: (§2)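 Brain:plasma ratio in homogenized brain 1 h after IV bolus followed by IV infusion. The free ratio used free fractions measured in plasma and brain (brain slice method or brain homogenate).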

[4] = test system: MDR1; assay: Efflux ratio in MDCK cells expressing MDR1 at 10 uM; type: ADME, cell-based, Canis lupus familiaris; conditions: dog; summary of the method: as §1
[5] = molecular target: Growth hormone secretagogue receptor type 1 (Homo sapiens, UniProt Q92847); assay: Displacement of [125I]human ghrelin from human GHS-R1a expressed in HEK cell membranes after 60 mins by gamma counting method; set-up: species or system HEK293
[6] = Cmax in Han-Wistar rat at 2 mg/kg, po by LC-MS/MS method; type: ADME, organism-based; set-up: dose 2 mg/kg, route oral; conditions: in vivo
Summary of the method: (§3)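 Oral gavage in male HW rats, beagle dogs or CD-1 mice, vehicle Pluronic F127 in water. EDTA plasma was collected over 24 h and quantified by LC/MS/MS after acetonitrile precipitation. Cmax and bioavailability were obtained by non-compartmental analysis against IV data.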

[7] = Ratio of free drug level in homogenized brain to plasma in Han-Wistar rat measured 1 hr after iv bolus then iv infusion by LC-MS/MS method; type: ADME, organism-based; conditions: read-out: BPR; summary of the method: as §2
[8] = Aqueous solubility at pH 7.4 under thermodynamic conditions; type: physicochemical; conditions: buffer, read-out: Therm_solubility
Summary of the method: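 Thermodynamic solubility measured from solid samples in aqueous medium at pH 7.4.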

[9] = Cmax in CD1 mouse at 2 mg/kg, po by LC-MS/MS method; type: ADME, organism-based; set-up: dose 2 mg/kg, route oral; conditions: in vivo; summary of the method: as §3
[10] = Ratio of drug level in homogenized brain to plasma in CD1 mouse at 2 mg/kg, po measured after 6 hrs by LC-MS/MS method; type: ADME, organism-based; set-up: dose 2 mg/kg, route oral; conditions: read-out: BPR
Summary of the method: (§4)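 CD-1 mice dosed PO in 1% Pluronic F127. Drug was measured in homogenized brain and in plasma 6 h after dosing and expressed as a brain:plasma ratio. The free ratio used free fraction measured in mouse plasma and rat brain (brain slice or brain homogenate).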

[11] = Ratio of free drug level in homogenized brain to plasma in CD1 mouse measured 6 hrs after oral dosing by LC-MS/MS method; type: ADME; summary of the method: as §4
[12] = test system: Mus musculus; assay: Increase in food intake in po dosed C57Bl6j mouse free feeding model measured in 2 hrs intervals; type: functional, organism-based
Summary of the method: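 Male mice (C57Bl6j, GHSr1-/- or wild-type littermates) were acclimatized 3 weeks to reversed light-dark, then individually housed 7 days and grouped (n=10-12) by baseline intake and body weight. Suspensions in 1% Pluronic F127 or vehicle were gavaged at 10 mL/kg about 1 h before dark onset. Pre-weighed food was reweighed at 2, 4, 6 and 24 h.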

[13] = Ratio of drug level in homogenized brain to plasma in CD1 mouse at 0.9 mg/kg, po measured after 6 hrs by LC-MS/MS method; type: ADME, organism-based; set-up: dose 0.9 mg/kg, route oral; conditions: read-out: BPR; summary of the method: as §4

Sequence of Growth hormone secretagogue receptor type 1 (Q92847 whole entry): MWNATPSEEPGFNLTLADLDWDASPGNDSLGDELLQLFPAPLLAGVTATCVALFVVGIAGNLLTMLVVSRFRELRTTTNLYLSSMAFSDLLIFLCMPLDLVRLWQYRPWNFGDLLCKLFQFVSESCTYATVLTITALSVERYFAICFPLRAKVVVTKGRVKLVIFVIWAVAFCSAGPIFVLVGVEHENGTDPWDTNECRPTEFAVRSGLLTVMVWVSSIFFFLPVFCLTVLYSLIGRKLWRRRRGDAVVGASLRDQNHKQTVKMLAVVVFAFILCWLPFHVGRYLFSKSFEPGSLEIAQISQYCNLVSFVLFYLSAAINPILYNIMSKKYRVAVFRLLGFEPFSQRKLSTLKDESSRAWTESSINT

| Papp A→B at 10 µM [1] [nm/s] | logD [2] | efflux ratio at 10 µM [4] | IC50 [5] [nM] | Cmax [6] [µM] | solubility thermodynamic [8] [µM] | SMILES | further results |
| --- | --- | --- | --- | --- | --- | --- | --- |
| 17 | 2.9 | 13 | 0.078 | 1.5 |  | CCc1ccc(Cl)c(C(=O)NC(=O)Nc2nc3ccc(S(=O)(=O)CCCN4CCN(C)CC4)cc3s2)c1 | Kp at 1 h [3]: 0.036; Kp uu at 1 h [7]: 0.04 |
| 130 | 1.7 | 1.4 |  |  | 240 (≈ 115 µg/mL) | CN(C)CCCS(=O)(=O)c1ccc2nc(NC(=O)NC(=O)c3ccccc3Cl)sc2c1 |  |
| 39 | 2.8 | 0.71 | 0.57 | 0.3 |  | CN1CCN(CCCS(=O)(=O)c2ccc3nc(NC(=O)NC(=O)c4cc5c(ccn5C)cc4Cl)sc3c2)CC1 | Kp at 1 h [3]: 0.049; Kp uu at 1 h [7]: 0.04 |
|  | 2.3 |  |  |  | 71 (≈ 34.2 µg/mL) | CC(C)NCCS(=O)(=O)c1ccc2nc(NC(=O)NC(=O)c3ccccc3Cl)sc2c1 |  |
| 8.6 | 2.2 | 46 |  |  |  | COc1cc(Cl)c(C(=O)NC(=O)Nc2nc3ccc(S(=O)(=O)CCCN4CCN(C)CC4)cc3s2)cc1-n1cccn1 |  |
| 29 | 2 | 7.6 | 0.67 | 1.2 |  | CN1CCN(CCCS(=O)(=O)c2ccc3nc(NC(=O)NC(=O)c4cc(-n5cccn5)ccc4Cl)sc3c2)CC1 | Kp at 1 h [3]: < 0.03 |
| 7.1 | 2.1 | 12 | 3.9 | 1.6 |  | CCN(CC)CCCS(=O)(=O)c1ccc2nc(NC(=O)NC(=O)c3cc(-n4cccn4)ccc3Cl)sc2c1 |  |
| 110 | 3.1 | 0.05 | 0.92 |  |  | CN1CCC(S(=O)(=O)c2ccc3nc(NC(=O)NC(=O)c4cc(N5CCCC5)ccc4Cl)sc3c2)CC1 | Cmax [9]: 5.8 µM |
| 35 | 2.6 | 0.86 | 0.48 | 0.22 |  | Cc1ccn(-c2ccc(C(=O)NC(=O)Nc3nc4ccc(S(=O)(=O)CCCN5CCN(C)CC5)cc4s3)c(Cl)c2)n1 |  |
| 9.1 | 1.6 | 25 |  | 0.012 |  | CN1CCN(CCCS(=O)(=O)c2ccc3nc(NC(=O)NC(=O)c4cccc(-n5cccn5)c4Cl)sc3c2)CC1 |  |
|  | 1.5 |  |  |  | 240 (≈ 125 µg/mL) | CN1CCN(CCS(=O)(=O)c2ccc3nc(NC(=O)NC(=O)c4ccccc4Cl)sc3c2)CC1 |  |
| 28 | 2.4 | 5 | 0.31 | 4.2 |  | CCOc1ccc(Cl)c(C(=O)NC(=O)Nc2nc3ccc(S(=O)(=O)CCCN4CCN(C)CC4)cc3s2)c1 | Kp at 1 h [3]: 0.052; Kp uu at 1 h [7]: 0.52 |
| 4.4 | 2.5 | 76 | 1.3 | 0.078 |  | Cc1cc(C)n(-c2ccc(Cl)c(C(=O)NC(=O)Nc3nc4ccc(S(=O)(=O)CCCN5CCN(C)CC5)cc4s3)c2)n1 |  |
| 11 | 2.6 | 15 | 33 |  |  | Cc1ccnn1-c1ccc(Cl)c(C(=O)NC(=O)Nc2nc3ccc(S(=O)(=O)C4CCN(C)CC4)cc3s2)c1 | Cmax [9]: 0.64 µM; Kp at 6 h [10]: 0.9; Kp uu at 6 h [11]: 0.61 |
| 54 | 1.7 | 2.7 | 13 |  | 280 (≈ 143 µg/mL) | CCN(CC)CCCS(=O)(=O)c1ccc2nc(NC(=O)NC(=O)c3ccccc3Cl)sc2c1 |  |
|  | > 3.9 |  | 210 |  | < 0.71 | COc1ccc2nc(NC(=O)NC(=O)c3c(Cl)cccc3Cl)sc2c1 |  |
|  | 2.7 |  |  |  | 64 (≈ 31.6 µg/mL) | O=C(NC(=O)c1ccccc1Cl)Nc1nc2ccc(S(=O)(=O)CCN3CCCC3)cc2s1 |  |
| 5.2 | 2.5 | 19 | 0.69 | 1 |  | CN1CCN(CCCS(=O)(=O)c2ccc3nc(NC(=O)NC(=O)c4cc(-c5ccccn5)ccc4Cl)sc3c2)CC1 |  |
|  | > 4 |  | 76 |  | 0.78 (≈ 0.282 µg/mL) | COc1ccc2nc(NC(=O)NC(=O)c3ccccc3Cl)sc2c1 |  |

| Papp A→B at 10 µM [1] [nm/s] | logD [2] | efflux ratio at 10 µM [4] | IC50 [5] [nM] | Cmax [6] [µM] | solubility thermodynamic [8] [µM] | SMILES | further results |
| --- | --- | --- | --- | --- | --- | --- | --- |
|  | 1.3 |  | 8.6 |  | 87 (≈ 44.5 µg/mL) | COCCNCCCS(=O)(=O)c1ccc2nc(NC(=O)NC(=O)c3ccccc3Cl)sc2c1 |  |
| 4 | 2.3 | 55 |  | 0.03 |  | CN1CCN(CCCS(=O)(=O)c2ccc3nc(NC(=O)NC(=O)c4cc(-n5cccn5)c(Cl)cc4Cl)sc3c2)CC1 |  |
| 33 | 2.3 | 3.3 | 5.1 | 1.4 |  | C#Cc1ccc(Cl)c(C(=O)NC(=O)Nc2nc3ccc(S(=O)(=O)CCCN4CCN(C)CC4)cc3s2)c1 | Kp at 1 h [3]: < 0.03 |
| 7 | 1 | 41 | 4.2 |  | 340 (≈ 187 µg/mL) | CN1CCCN(CCCS(=O)(=O)c2ccc3nc(NC(=O)NC(=O)c4ccccc4Cl)sc3c2)CC1 |  |
|  |  |  |  |  |  | Cc1[nH]c2ccccc2c1C[C@@H](NC(=O)[C@@H](N)Cc1c[nH]cn1)C(=O)N[C@@H](C)C(=O)N[C@@H](Cc1c[nH]c2ccccc12)C(=O)N[C@H](Cc1ccccc1)C(=O)N[C@@H](CCCCN)C(N)=O (H-H[dTrp(2-Me)]AW[dF]K-NH2) | Activity [12]: Active |
| 33 | 1.8 | 5.5 | 2.9 | 9.4 |  | CCN(CC)CCCS(=O)(=O)c1ccc2nc(NC(=O)NC(=O)c3cc(N4CCOCC4)ccc3Cl)sc2c1 | Kp at 1 h [3]: < 0.01 |
| 3.7 | 2.6 | 38 | 0.15 | 0.58 |  | CN1CCN(CCCS(=O)(=O)c2ccc3nc(NC(=O)NC(=O)c4cc(-n5cccc5)ccc4Cl)sc3c2)CC1 |  |
|  | 2.5 |  | 120 |  | < 0.47 | CS(=O)(=O)c1ccc2nc(NC(=O)NC(=O)c3ccccc3Cl)sc2c1 |  |
| 45 | 3.1 | 0.55 | 0.29 | 0.64 |  | CN1CCN(CCCS(=O)(=O)c2ccc3nc(NC(=O)NC(=O)c4cc(N5CCCC5)ccc4Cl)sc3c2)CC1 | Kp at 1 h [3]: < 0.03 |
| 170 | 2.2 | 0.9 | 65 |  | 69 (≈ 34 µg/mL) | CN1CCC(S(=O)(=O)c2ccc3nc(NC(=O)NC(=O)c4ccccc4Cl)sc3c2)CC1 |  |
|  | 2.8 |  | 0.24 |  |  | CN1CCN(CCCS(=O)(=O)c2ccc3nc(NC(=O)NC(=O)c4cc(N5CCCC5)c(C#N)cc4Cl)sc3c2)CC1 |  |
| 1 | 2.9 | 42 | 0.43 | 3.6 |  | CCN(CC)CCCS(=O)(=O)c1ccc2nc(NC(=O)NC(=O)c3cc(-n4cccc4)ccc3Cl)sc2c1 |  |
| 30 | 3 | 0.47 | 0.4 |  |  | CN1CCC(S(=O)(=O)c2ccc3nc(NC(=O)NC(=O)c4cc(N5CCCC5)c(C#N)cc4Cl)sc3c2)CC1 | Cmax [9]: 0.84 µM; Kp uu at 6 h [11]: 0.38; Kp at 6 h [13]: 0.072 |
|  | 2.8 |  | 4700 |  | 3 (≈ 1.23 µg/mL) | CS(=O)(=O)c1ccc2sc(NC(=O)NC(=O)c3ccccc3Cl)nc2c1 |  |
| 39 | 2.5 | 2.5 | 15 |  |  | CN1CCC(S(=O)(=O)c2ccc3nc(NC(=O)NC(=O)c4cc(-n5cccn5)ccc4Cl)sc3c2)CC1 | Cmax [9]: 1.5 µM |
| 20 | 2.9 | 9.1 | 0.33 | 1.4 |  | CN1CCN(CCCS(=O)(=O)c2ccc3nc(NC(=O)NC(=O)c4cc(C5CC5)ccc4Cl)sc3c2)CC1 | Kp at 1 h [3]: 0.18; Kp uu at 1 h [7]: 1.2 |
|  | 2.8 |  |  |  |  | CS(=O)(=O)c1ccc2nc(NC(=O)NC(=O)c3cc(-n4cccc4)ccc3Cl)sc2c1 |  |
|  | 1.1 |  | > 10000 |  | 72 (≈ 28.4 µg/mL) | CS(=O)(=O)c1ccc2nc(NC(=O)NC(=O)c3ccccc3Cl)oc2c1 |  |
| 6.8 | 2.6 | 14 | 0.53 | 0.41 |  | Cc1ccn(-c2ccc(Cl)c(C(=O)NC(=O)Nc3nc4ccc(S(=O)(=O)CCCN5CCN(C)CC5)cc4s3)c2)n1 |  |
